High-throughput results as filed in PubChem.
Most compounds without a hit are left out; they make up all but 2.8% or so of the library.
eIF4E 4G PPI: eIF4E/eIF4G interaction inhibition in translation initiation; P63073+Q04637; TR-FRET eIF4E-eIF4GI(517-606) binding, 2 h; inhibition, % at 21.7 µM; actives 0.37% (n = 220,000);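 also: 0% = full FRET control wells and 100% = background wells lacking eIF4GI fragment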
Wee1 degr inh: inhibitors of human Wee1 degradation; reporter increase, % at 5 µM; HeLa Luc-Wee1K328M stability, luciferase luminescence; 100% = proteasome inhibitor MG132 effect; actives 1.2% (n = 220,000); P30291;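 active = activation above the mean of all tested compounds plus 3 SD, set per screening run, cut at about 8.8% in these data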;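 also: cells exposed to compound for 20 h before luminescence read; 0% = DMSO alone and 100% = MG132 at 30 µM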
p47phox inh: inhibitors of human p47phox binding. p47phox/p22phox peptide binding, fluorescence polarization, 2 h. inhibition, % at 24.7 µM. actives 0.53% (n = 220,000). AID 1274;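 also: 0% = p47phox with labelled peptide and 100% = labelled peptide alone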
RBBP9 inh: human RBBP9 hydrolase inhibition. O75884. recombinant RBBP9, FP-Rh probe fluorescence polarization. inhibition, % at 7.94 µM. actives 0.2% (n = 220,000). AID 1515;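 active = inhibition above the campaign mean of all tested compounds plus 3 SD, cut at about 14% in these data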;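 also: plate controls were DMSO wells with RBBP9 for no effect and wells lacking RBBP9 protein for full effect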
Target sequence (O75884 whole entry, looked up): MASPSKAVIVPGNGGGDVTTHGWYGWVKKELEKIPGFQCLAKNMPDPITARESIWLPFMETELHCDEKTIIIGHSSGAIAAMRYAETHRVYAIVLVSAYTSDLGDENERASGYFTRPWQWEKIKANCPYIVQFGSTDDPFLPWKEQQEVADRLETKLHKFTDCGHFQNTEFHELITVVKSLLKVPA
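Controls: DMSO-treated enzyme wells and wells lacking RBBP9 | Material: RBBP9 protein | Technique: Fluorescence polarization | Replication: Single well per compound, no replicates | Buffer or medium: Tris-NaCl-Pluronic buffer, pH 8.0 | Timing: 30 min compound preincubation, 45 min probe labeling, 25 °C | Read-out basis: Percent inhibition from mP, scaled between DMSO and no-protein wells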
14-3-3 Bad PPI: disrupts binding of bovine 14-3-3 zeta to phospho-Bad peptide | TR-FRET 14-3-3zeta/Dy647-pBad peptide displacement, 1 h | P63103 | inhibition, % at 21.7 µM | actives 0.71% (n = 220,000);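 active = inhibition above about 70%, limit read from the data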;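 also: 0% = full 14-3-3 plus peptide FRET controls and 100% = background without 14-3-3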
Target sequence (P63103 whole entry, looked up): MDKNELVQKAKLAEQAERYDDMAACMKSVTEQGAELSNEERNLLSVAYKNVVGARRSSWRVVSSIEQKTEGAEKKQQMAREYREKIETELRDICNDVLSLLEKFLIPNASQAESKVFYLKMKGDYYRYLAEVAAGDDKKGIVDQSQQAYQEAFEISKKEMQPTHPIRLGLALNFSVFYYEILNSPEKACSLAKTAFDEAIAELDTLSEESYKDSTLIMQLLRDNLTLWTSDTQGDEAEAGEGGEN
Wee1 degr conf: human Wee1 degradation inhibition, confirmation; actives 4% (n = 1,100); HeLa Luc-Wee1K328M degradation, luminescence; vehicle 0%, proteasome-blocked wells 100%; activation, % at 5 µM; shares compounds with Wee1 degr inh; in the data active = activation above about 8.9%
* = called active by the depositor; x = not tested or not shown.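 The calls were made as follows, unless noted: active = inhibition above about 30% (limit read from the data); inactive = the rest.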

SMILES | eIF4E 4G PPI | Wee1 degr inh | p47phox inh | RBBP9 inh | 14-3-3 Bad PPI | Wee1 degr conf
COC(=O)CC1C(=O)NCCN1C(=O)CSc1nc2ccccc2o1 (stereo unspecified) | 4 | 12* | 0 | 3 | -1 | -1
C[C@]12CC[C@@H]3c4ccc(O)cc4CC[C@H]3[C@@H]1CC[C@@H]2O | 2 | -2 | 4 | -11 | -2 | x
CCN(CC)S(=O)(=O)c1ccc(N2CCCC2)c(C(=O)Nc2ccc(OC)c(Cl)c2)c1 | 4 | -2 | 0 | -2 | -19 | x
Cc1cc(NC(=O)CSc2nnc(C3COc4ccccc4O3)n2C)no1 (stereo unspecified) | 0 | 22* | 8 | -5 | 9 | -3
O=C(CCc1ccccc1)OCC(=O)c1ccc(Br)cc1 | 7 | 8 | -6 | -13 | -6 | x
COc1ccc(-c2cc(C(=O)NN)n(-c3ccccc3)n2)cc1 | -3 | 0 | 1 | -10 | 9 | x
Cn1c(=O)c(C(=O)CN2CCCCCC2)c(N)n(Cc2ccccc2)c1=O | 2 | 2 | -8 | 3 | -8 | x
S=c1[nH]nc(Nc2ccc(Cl)cc2)s1 | -2 | 15* | 3 | 2 | -3 | 0
O=C(CC1C(=O)N(c2ccccc2)C(=S)N1c1ccccc1)c1ccc(Br)cc1 (stereo unspecified) | 6 | 67* | -27 | -9 | -1 | 1
O=C(N=Nc1c(O)[nH]c2ccccc12)c1cccc(S(=O)(=O)Nc2ccccc2Cl)c1 | 0 | 6 | -3 | 1 | -22 | x
Nc1nc(C2CC(=O)OC23CCCCC3)cs1 (stereo unspecified) | 5 | -2 | -2 | -9 | -1 | x
Cc1cc(N2CCC3(CC2)OCCO3)n2nc(C)c(-c3ccc(Cl)cc3)c2n1 | x | -2 | x | 0 | x | x
Cc1sc2nc(SCC(=O)NCc3ccco3)n(C)c(=O)c2c1C | -7 | 0 | -24 | -9 | -3 | x
Cc1nc2ccc(NC(=O)N3CCOCC3)cc2nc1C | 1 | 2 | -7 | 0 | 9 | x
COc1ccc(CCNC(=O)CCN2C(=O)COc3ccc(C)cc32)cc1OC | -3 | 1 | -12 | -6 | 5 | x
COc1ccccc1-c1nnc(SCC(=O)N2CCOCC2)o1 | -1 | 11* | -5 | -2 | 5 | 3
Cc1csc(NC(=O)C2CCCN(S(=O)(=O)c3cccnc3)C2)n1 (stereo unspecified) | 6 | 1 | 0 | -7 | 10 | x
CCCN(CC1CC1)C(=O)CSc1nnc(-c2cc(-c3cccs3)nc3ccccc23)o1 | -11 | 19* | -19 | -13 | -4 | -2
Cc1ccc2c(c1)N(C(C)C(=O)NCCc1ccccc1)C(=O)CO2 (stereo unspecified) | 1 | 12* | -13 | -3 | -5 | 0
CCOc1cc(/C=C2\C(=O)ON=C2C)ccc1OCc1ccccc1 | 6 | 18* | -5 | 5 | -3 | 1
COc1ccc(N(CC(=O)Nc2ccc(S(=O)(=O)N3CCCCC3)cc2)S(C)(=O)=O)cc1OC | -1 | 24* | -8 | 11 | -7 | 0
CCN(CC)CC(=O)NN(Cc1ccccc1)c1ccccc1 | 2 | 11* | -9 | -10 | 20 | 2
CC(C)c1ccc2[nH]c(O)c(N=NC(=O)c3cccc(S(=O)(=O)Nc4ccccc4Cl)c3)c2c1 | 1 | 20* | -6 | -7 | 5 | 0
Cc1nn(-c2ccccc2)c(C)c1-c1cc(C(=O)N/N=C/c2cccnc2)[nH]n1 | -2 | 19* | -4 | -3 | -9 | 3
COc1ccccc1N1CCN(C(=O)c2ccc(S(=O)(=O)N3CCCCCC3)cc2)CC1 | -4 | 11* | 3 | -8 | -9 | 0
O=C(Nc1ccc(Cl)c(Cl)c1)Nc1nccs1 | 0 | 14* | -51 | -18 | 4 | 25*
CCc1[nH]nc2c1C1(CCN(C(=O)OCc3ccccc3)CC1)C(C#N)=C(N)O2 | -2 | 16* | -15 | -6 | -17 | 2
COc1ccccc1N1CCN(C2=Nc3cccc4cccc2c34)CC1 | 2 | 15* | -5 | -4 | -8 | 2
CC(C)NC(=S)N=Nc1c(O)[nH]c2ccc(C(C)C)cc12 | -4 | 15* | -2 | 5 | 10 | 0
COc1ccccc1N1CCN(C(=O)COc2ccc(S(=O)(=O)NC(C)(C)C)cc2)CC1 | -2 | 0 | 4 | 1 | -3 | x
